Bioassay records (PubChem BioAssay)
A selection: hits, their analogues and other compounds. The true share with any hit is near 2.8%.
EP2 mod = EP2 receptor modulators, cAMP readout, primary screen, cell-based, HTRF cAMP, PGE2 stimulation; Prostaglandin E2 receptor EP2 subtype (Homo sapiens), P43116; EP2-expressing cells, cAMP HTRF FRET, PGE2 co-stimulation; induction, % at 25 µM; actives 0.83% (n = 260,000);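 active means compounds whose cAMP rise, as percent of the full-agonist control response, exceeds 60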;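 further: rat C6 glioma line stably carrying human EP2 under a CMV promoter; the protocol text gives 20 µM as final concentration; 100% = response of wells given 1 µM PGE2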
Target sequence (P43116 whole entry, looked up): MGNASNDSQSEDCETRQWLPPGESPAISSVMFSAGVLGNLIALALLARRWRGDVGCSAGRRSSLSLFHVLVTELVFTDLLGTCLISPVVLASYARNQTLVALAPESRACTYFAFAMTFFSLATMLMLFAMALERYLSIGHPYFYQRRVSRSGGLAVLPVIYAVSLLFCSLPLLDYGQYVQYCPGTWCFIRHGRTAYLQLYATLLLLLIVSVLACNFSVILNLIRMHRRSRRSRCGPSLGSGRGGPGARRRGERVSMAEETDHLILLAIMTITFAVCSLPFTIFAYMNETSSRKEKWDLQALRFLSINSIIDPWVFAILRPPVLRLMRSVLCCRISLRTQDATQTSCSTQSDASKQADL
NPY-Y2 antag = NPY-Y2 receptor antagonists, primary screen, cell-based. Neuropeptide Y receptor type 2 (Homo sapiens), P49146. NPY-Y2 expressing cells, antagonist mode. actives 0.99% (n = 140,000). inhibition, % at 2.7 µM. AID 793, 2007;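 further: 0% = vehicle with agonist challenge and 100% = reference antagonist with challenge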
NPY-Y1 antag = NPY-Y1 receptor antagonists, primary screen, cell-based | Neuropeptide Y receptor type 1 (Homo sapiens), P25929 | HEK293-CNG Y1 cells, membrane potential fluorescence; NPY at EC95, then isoproterenol | inhibition, % at 3.6 µM | actives 1% (n = 200,000);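 active means inhibition above the campaign mean inhibition of all tested compounds plus 3 SD, cut at about 20% in these data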;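 further: 0% = DMSO wells given NPY plus isoproterenol and 100% = isoproterenol alone without NPY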
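Benchmarks – high control isoproterenol alone, low control NPY with isoproterenol · Material – HEK293 Y1/CNG channel cell line · Times – dye 3 h, compound 60 min room temperature, stimulation 45 min · Probe or stimulus – NPY (25 nM), isoproterenol (1 µM), Ro 20-1724 (25 µM) · Evaluation – % inhibition of NPY effect · Signal – fluorescence, membrane potential probe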
NPY-Y1 PAM-ag = NPY-Y1 receptor potentiators or agonists, primary screen, cell-based. AID 1304, 2008. activation, % at 3.6 µM. Neuropeptide Y receptor type 1 (Homo sapiens), P25929. NPY-Y1 expressing cells, potentiator/agonist activation. actives 0.37% (n = 220,000); in the data active means activation above about 33%, passing the limit was not always enough;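 further: cells stimulated with NPY at EC10 then isoproterenol at EC100; 0% = low agonist plus stimulus and 100% = saturating agonist plus stimulus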
NPY2 pot ag = NPY-Y2 potentiators or agonists, primary screen, cell-based; activation, % at 3.6 µM; actives 0.45% (n = 220,000); Neuropeptide Y receptor type 2 (Homo sapiens), P49146; AID 1359, 2008; cells expressing NPY-Y2, potentiator/agonist read-out; in the data active means activation above about 27%;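 further: cells stimulated with NPY near EC25 plus isoproterenol at EC100; 0% = vehicle plus submaximal agonist and 100% = vehicle plus saturating agonist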
PGE2 EP2 inh = human EP2 receptor antagonists, primary screen, TR-FRET cAMP, C6 glioma cells; C6 glioma cells expressing human EP2; cells stimulated with saturating PGE2; inhibition, % at 25 µM; actives 0.52% (n = 260,000);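 active means percent inhibition above 40 after rounding to a whole number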;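 further: rat C6 glioma host cells with rolipram phosphodiesterase inhibitor present; the protocol text gives 20 µM as final concentration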
NPY1 antag conf = NPY-Y1 receptor antagonists, retest of hits, confirmation, HEK293-CNG cells, membrane potential fluorescence, triplicate | shares compounds with NPY-Y1 antag | cAMP; NPY challenge against isoproterenol-raised cAMP | inhibition, % at 3.6 µM | actives 21% (n = 1,200); in the data active means inhibition above about 20%;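 further: 0% = vehicle with agonist plus stimulus and 100% = stimulus alone without agonist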
NPY-Y2 antag ct = NPY-Y2 receptor antagonists, selectivity check, confirmation, counter-screen for NPY-Y1 antagonist project, HEK293-CNG cells, membrane potential fluorescence, triplicate | shares compounds with NPY-Y1 antag | actives 28% (n = 1,200) | antagonism; cells given NPY, then isoproterenol | inhibition, % at 3.6 µM;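 further: 0% = DMSO with agonist challenge and 100% = reference antagonist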
* = called active by the depositor; · = no result shown. Unless noted, no stated cut-off is given here; in the data, active means inhibition above about 17%; inactive means the rest.

SMILES	EP2 mod	NPY-Y2 antag	NPY-Y1 antag	NPY-Y1 PAM-ag	NPY2 pot ag	PGE2 EP2 inh	NPY1 antag conf	NPY-Y2 antag ct
CCN(CC)S(=O)(=O)c1ccc(C(=O)NNC(=O)c2cccs2)cc1	10	-1	-3	13	1	3	·	·
CC(Sc1nnc(-c2cccnc2)n1-c1ccccc1)C(=O)Nc1cccc2ccccc12 (configuration not stated)	-9	·	·	·	·	14	·	·
Cc1cccn2c(=O)c(C=NCCO)c(Nc3ccc(Cl)cc3)nc12	24	·	-2	24	6	4	·	·
CC(=O)CSc1nnc(-c2ccc3c(c2)OCO3)o1	-15	7	21*	-31	-21	8	7	6
C=CCOC(=O)/C(=C\c1ccc(OC)cc1)NC(=O)c1ccco1	12	3	89*	-1	-10	·	-2	4
COc1ccc(-c2n(Cc3ccccc3)c3ccccc3[n+]2Cc2ccccc2)cc1	15	·	62*	-19	8	10	18	22*
O=C(O)CCCc1ccc2ccccc2c1	14	·	·	·	·	11	·	·
COc1ccc(OCC(=O)N/N=C/C=C/c2ccccc2)cc1	-36	9	23*	-15	-16	7	6	11
CC(=O)N1CCc2cc(C(O)CN3CCC(O)(c4ccc(F)cc4)CC3)ccc21 (configuration not stated)	-1	·	·	·	·	9	·	·
Cc1cccc(CCNC(=O)C2CCCN(S(=O)(=O)c3cnc[nH]3)C2)c1 (configuration not stated)	27	0	-7	2	-14	8	·	·
Cc1nn(-c2ccccc2)c2nc(N)c(C#N)c(-c3ccc(F)cc3)c12	31	4	23*	-29	-18	9	4	16
Cc1ccc(-n2ncc(C(=O)N3CCc4ccccc4C3)c2NC(=O)c2ccco2)cc1C	18	10	22*	-41	-8	5	2	9
Oc1c(Cl)cc(Cl)cc1CNn1cnnc1	0	·	-4	4	-5	9	·	·
Cn1cnnc1SCC(=O)c1cc2ccccc2o1	-9	·	63*	14	6	2	-2	-1
COC(=O)c1cc2c(ccn2-c2ccc(F)cc2)n1CC(C)C	-20	10	48*	-28	-11	7	26*	22*
CCN(CC)S(=O)(=O)c1cccc(-c2nnc(SCc3nnc(-c4ccccc4)o3)n2C)c1	-37	1	10	-3	7	17	·	·
CCNc1cc(S(=O)(=O)C(F)(F)F)ccc1N	6	2	-1	2	-8	12	·	·
CC(=O)Nc1nncs1	-30	·	·	·	·	9	·	·
[O-]/[N+](=C/c1cccnc1)c1ccc(Br)cc1	1	0	-2	21	13	15	·	·
S=c1[nH]nc(-c2cccc(Br)c2)o1	28	13	24*	-32	-34	53*	11	11
COc1cc(NC(=O)CSc2nnnn2-c2ccc(OC)c(OC)c2)cc(OC)c1	-12	·	·	·	·	6	·	·
CCOc1ccc(N(C(=O)c2ccccn2)C(C(=O)NC2CCCCC2)c2cccs2)cc1 (configuration not stated)	31	·	·	·	·	5	·	·
CC(=O)N=c1sc2ccccc2n1C	47	0	1	9	3	16	·	·
COc1ccccc1OCC(=O)NCc1nc(-c2ccccc2)no1	-2	·	10	-24	-16	6	·	·
CC(C)Oc1nc(-c2ccccc2Cl)nc2ccccc12	46	·	·	-24	16	8	·	·
SMILES	EP2 mod	NPY-Y2 antag	NPY-Y1 antag	NPY-Y1 PAM-ag	NPY2 pot ag	PGE2 EP2 inh	NPY1 antag conf	NPY-Y2 antag ct
O=C(c1nc2ccccn2c1CN1CCCC(OCc2ccccc2)C1)N1CCCC1 (configuration not stated)	-21	·	24*	-19	-18	7	12	5
CSc1ccc(CN2CCC(CO)(Cc3ccc(Cl)cc3)CC2)cc1	-44	·	52*	-75	-48	6	39*	48*
CCCCN(CCCC)c1cc(C)nc(-c2ccccc2O)n1	8	10	22*	-6	-11	13	16	17
COc1ccc(CN(C)CC(=O)c2c(N)n(Cc3ccccc3)c(=O)n(C)c2=O)c(OC)c1	-13	14	24*	-38	-3	4	11	8
O=c1[nH]c2cc3c(cc2cc1CN(CCO)Cc1nnnn1Cc1ccccc1)OCO3	-7	·	·	·	·	14	·	·
C=CCn1c(C)cc(C(=O)CSc2nnc(Cc3ccccc3)o2)c1C	15	7	21*	-56	-32	6	10	8
CC(Cc1ccccc1)NC(=O)/C=C/c1ccc([N+](=O)[O-])cc1 (configuration not stated)	-13	0	0	1	3	9	·	·
CN(C)S(=O)(=O)c1cc(NC(=O)CN2CCCc3ccccc32)ccc1Cl	-44	·	71*	19	8	5	1	3
O=C(CCCc1cccs1)Nc1nc(-c2ccc(F)cc2)cs1	-18	15	25*	-33	-10	1	19	16
CCCCNc1nc2ccccc2n1CC(=O)N1CCc2ccccc2C1	17	15	23*	-33	-9	4	9	9
Fc1ccccc1CSc1nnc(-c2ccccc2)o1	36	6	29*	-13	4	0	4	8
Cn1c(=O)cc(SCC(=O)NCCCN2CCOCC2)c2ccccc21	22	-1	-2	5	-1	5	·	·
COc1cc(NS(=O)(=O)c2ccc(NC(=S)NC(=O)CC(C)C)cc2)nc(OC)n1	-54	0	6	7	-5	10	·	·
CCn1c2ccccc2c2cc(NC(=O)c3cc(OC)c(OC)c(OC)c3)ccc21	-29	1	35*	-23	-19	15	2	16
